This note sets out measurements from ChEMBL document CHEMBL4196046, “Design, synthesis, and structure-activity-relationship of a novel series of CXCR4 antagonists” (Eur J Med Chem, 2018).

SMILES strings stand for the structures. Activity calls are given as the source filed them. Some results are limits rather than exact numbers.

Data set [1] deals with T1, C-X-C chemokine receptor type 4 (Homo sapiens, UniProt P61073). Briefly: Displacement of 12G5-CXCL12 from CXCR4 in human HPBALL cells after 3 hrs by FACS analysis. Type of data set: cell-based. (Flow cytometry measures light scatter and fluorescence of single cells or particles in a stream.)
T1 sequence (P61073 whole entry): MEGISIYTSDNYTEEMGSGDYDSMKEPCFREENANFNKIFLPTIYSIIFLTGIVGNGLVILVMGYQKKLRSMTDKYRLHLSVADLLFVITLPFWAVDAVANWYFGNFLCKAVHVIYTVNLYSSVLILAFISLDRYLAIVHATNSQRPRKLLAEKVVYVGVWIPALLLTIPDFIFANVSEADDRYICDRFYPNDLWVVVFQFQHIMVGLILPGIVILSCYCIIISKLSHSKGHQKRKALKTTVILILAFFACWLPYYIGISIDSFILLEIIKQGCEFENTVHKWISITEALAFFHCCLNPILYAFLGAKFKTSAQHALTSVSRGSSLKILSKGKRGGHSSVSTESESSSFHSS
Data set [2] addresses T1, C-X-C chemokine receptor type 4. Description: Antagonist activity at CXCR4 in human CD4+ T cells assessed as inhibition of CXCL12-mediated cytosolic calcium level preincubated with compounds followed by CXCL12 stimulation by calcium 4 dye-based FLIPR assay. The format is functional, cell-based.
Data set [3] addresses Voltage-gated inwardly rectifying potassium channel KCNH2 (Homo sapiens, UniProt Q12809). Briefly: Inhibition of human ERG expressed in CHO cells after 4 mins at -80 mV holding potential by Qpatch assay. Type of data set: cell-based.
A short description of data set [4]: Apparent permeability across apical to basolateral side in human Caco2 cells at 2 uM by LC-MS/MS method. Type of data set: ADME, cell-based. To be noted: Caco-2. On the technique in general: Caco-2 cells form a polarised layer with tight junctions and transporters.
Data set [5] in a line: Efflux ratio of apparent permeability across basolateral to apical over apical to basolateral side in human Caco2 cells at 2 uM by LC-MS/MS method. The following applies: Caco-2. Type of data set: ADME, cell-based.
The nature of data set [6]: Intrinsic clearance in human liver microsomes at 1 uM preincubated for 10 mins followed by NADPH addition measured after 30 to 60 mins by LC-MS/MS method. The following applies: read-out: CLH. The format is ADME, microsome. For orientation: Microsomes from liver hold many membrane-bound enzymes, among them those of drug oxidation.
Data set [7] is described as follows: Intrinsic clearance in mouse liver microsomes at 1 uM preincubated for 10 mins followed by NADPH addition measured after 30 to 60 mins by LC-MS/MS method. Type of data set: ADME, microsome. The following applies: read-out: CLH.
Data set [8] is described as follows: Half life in human liver microsomes at 1 uM preincubated for 10 mins followed by NADPH addition measured after 30 to 60 mins by LC-MS/MS method. The format is ADME, microsome.
Data set [9] is described as follows: Half life in mouse liver microsomes at 1 uM preincubated for 10 mins followed by NADPH addition measured after 30 to 60 mins by LC-MS/MS method. The format is ADME, microsome.
In data set [10] the target is T1, C-X-C chemokine receptor type 4. Briefly: Antagonist activity at CXCR4-mediated chemotaxis in human MDA-MB-231 cells assessed as inhibition of CXCL12-induced cell invasion at 100 nM after 24 hrs by crystal violet staining-based microscopic matrigel assay. The format is functional. In outline: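 MDA-MB-231 cells (1 × 10⁵ cells/well) plus compound (100 nM) in upper chamber of 8-µm-pore Boyden inserts coated with 50mg/L Matrigel; CXCL12 in serum-free medium in lower chamber as chemoattractant. After 24 h, non-invaded cells wiped off; invaded cells fixed in cold methanol, crystal violet stained, counted in 10 random fields (100×). Three independent experiments; t-test vs control.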

Data set [11] has the same target. Description: Potency index, ratio of AMD3100 IC50 to compound IC50 for CXCR4 in human CD4+ T cells. Type of data set: cell-based.
The test system of another data set is MDA-MB-231. Briefly: Antiproliferative activity against human MDA-MB-231 cells at 400 nM after 24 to 48 hrs by MTT assay. Type of data set: functional, cell-based. In outline: (§1)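 Cells seeded at 5 × 10³ cells/well, treated with compound, incubated at 37 °C, 5% CO₂ (48 h in methods; 24 h in figure legend), then 4 h with MTT reagent; formazan dissolved in DMSO, absorbance at 570 nm. Mean±SD of three independent experiments.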

Another data set concerns MCF7. Briefly: Antiproliferative activity against human MCF7 cells at 400 nM after 24 to 48 hrs by MTT assay. The format is functional, cell-based. The gist of the method: as §1
The nature of data set [12]: Antiproliferative activity against HOSEC at 400 nM after 24 to 48 hrs by MTT assay. To be noted: human, 0.4 µM. The gist of the method: as §1
The target in the next data set is CYP3A4 (Homo sapiens, UniProt P08684). Description: Inhibition of CYP3A4 in human liver microsomes at 10 uM using midazolam as substrate preincubated for 10 min followed by NADPH addition measured after 10 mins by LC-MS/MS analysis relative to control. The format is ADME. The following applies: probe midazolam.
Chain of CYP3A4 (P08684 whole entry): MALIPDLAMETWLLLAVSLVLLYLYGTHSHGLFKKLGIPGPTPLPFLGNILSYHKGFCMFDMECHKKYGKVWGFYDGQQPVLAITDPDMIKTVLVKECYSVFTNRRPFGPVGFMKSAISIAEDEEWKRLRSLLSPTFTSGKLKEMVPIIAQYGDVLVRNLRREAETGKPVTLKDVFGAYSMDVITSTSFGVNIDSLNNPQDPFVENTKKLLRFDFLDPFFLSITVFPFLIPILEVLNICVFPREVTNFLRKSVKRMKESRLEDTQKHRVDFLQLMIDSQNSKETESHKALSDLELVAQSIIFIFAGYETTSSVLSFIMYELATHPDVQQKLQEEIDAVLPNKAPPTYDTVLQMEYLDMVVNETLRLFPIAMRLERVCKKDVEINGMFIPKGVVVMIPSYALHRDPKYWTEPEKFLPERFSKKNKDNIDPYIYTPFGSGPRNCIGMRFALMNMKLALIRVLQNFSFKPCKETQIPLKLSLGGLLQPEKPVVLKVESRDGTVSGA
The target in another data set is CYP2D6 (Homo sapiens, UniProt P10635). Briefly: Inhibition of CYP2D6 in human liver microsomes at 10 uM using dextromethorphan as substrate preincubated for 10 min followed by NADPH addition measured after 10 mins by LC-MS/MS analysis relative to control. The format is ADME. The following applies: probe dextromethorphan.
Chain of CYP2D6 (P10635 whole entry): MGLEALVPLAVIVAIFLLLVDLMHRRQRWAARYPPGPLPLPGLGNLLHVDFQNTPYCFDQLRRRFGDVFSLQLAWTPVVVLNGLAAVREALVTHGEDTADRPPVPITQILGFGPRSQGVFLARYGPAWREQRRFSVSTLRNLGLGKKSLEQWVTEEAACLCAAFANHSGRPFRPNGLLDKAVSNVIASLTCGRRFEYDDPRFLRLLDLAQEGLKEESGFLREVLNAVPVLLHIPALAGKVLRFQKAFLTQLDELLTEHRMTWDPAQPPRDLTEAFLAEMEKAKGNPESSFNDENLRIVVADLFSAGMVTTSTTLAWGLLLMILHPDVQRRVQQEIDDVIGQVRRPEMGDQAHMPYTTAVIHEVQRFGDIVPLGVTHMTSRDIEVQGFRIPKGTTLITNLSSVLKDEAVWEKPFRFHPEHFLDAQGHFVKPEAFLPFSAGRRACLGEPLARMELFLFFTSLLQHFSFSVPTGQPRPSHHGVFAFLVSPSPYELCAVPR

Chain of Voltage-gated inwardly rectifying potassium channel KCNH2 (Q12809 whole entry): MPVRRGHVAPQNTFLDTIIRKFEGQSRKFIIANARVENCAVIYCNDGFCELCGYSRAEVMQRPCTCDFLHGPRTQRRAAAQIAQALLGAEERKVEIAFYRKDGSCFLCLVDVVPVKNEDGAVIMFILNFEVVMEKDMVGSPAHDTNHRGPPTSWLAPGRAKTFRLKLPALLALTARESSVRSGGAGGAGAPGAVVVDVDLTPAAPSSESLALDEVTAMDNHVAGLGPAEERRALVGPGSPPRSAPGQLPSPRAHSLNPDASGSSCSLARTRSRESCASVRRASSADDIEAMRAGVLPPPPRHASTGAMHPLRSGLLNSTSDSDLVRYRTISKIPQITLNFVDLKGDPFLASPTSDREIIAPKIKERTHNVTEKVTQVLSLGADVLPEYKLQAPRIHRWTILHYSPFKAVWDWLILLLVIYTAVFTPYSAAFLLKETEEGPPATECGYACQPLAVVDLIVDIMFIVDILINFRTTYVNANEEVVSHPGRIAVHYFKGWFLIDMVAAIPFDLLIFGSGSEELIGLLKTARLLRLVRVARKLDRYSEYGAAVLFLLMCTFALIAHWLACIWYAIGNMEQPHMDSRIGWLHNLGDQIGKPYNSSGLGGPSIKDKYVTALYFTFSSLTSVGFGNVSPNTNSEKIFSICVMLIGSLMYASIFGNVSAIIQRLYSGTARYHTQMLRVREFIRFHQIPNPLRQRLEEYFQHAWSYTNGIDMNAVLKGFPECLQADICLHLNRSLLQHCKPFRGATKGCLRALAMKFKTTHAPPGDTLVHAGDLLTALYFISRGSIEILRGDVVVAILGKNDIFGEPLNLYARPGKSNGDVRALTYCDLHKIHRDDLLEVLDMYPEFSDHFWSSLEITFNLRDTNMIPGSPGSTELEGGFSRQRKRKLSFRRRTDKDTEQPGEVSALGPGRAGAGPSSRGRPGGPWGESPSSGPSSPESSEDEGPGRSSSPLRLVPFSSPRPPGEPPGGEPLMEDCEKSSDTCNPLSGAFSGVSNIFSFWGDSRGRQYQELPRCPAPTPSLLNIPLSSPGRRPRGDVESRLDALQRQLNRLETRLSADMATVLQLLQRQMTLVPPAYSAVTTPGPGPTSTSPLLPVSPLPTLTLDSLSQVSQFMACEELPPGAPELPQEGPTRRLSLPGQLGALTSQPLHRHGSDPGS

One may read the IC50 as the midpoint of a concentration-inhibition curve. Consider `CN1CCN(c2cccc(CN(C)C3CCCc4cccnc43)n2)CC1` (stereo unspecified), for which the half-maximal inhibitory concentration (IC50) in data set [1] was over 10 µM.
With `CN(Cc1cc(N2CCNCC2)ncn1)C1CCCc2cccnc21` (stereo unspecified), the half-maximal inhibitory concentration (IC50) in data set [1] was 2.6 µM.
In data set [1], `CN(Cc1cc(N2CCN(C(=O)OC(C)(C)C)CC2)ncn1)C1CCCc2cccnc21` (stereo unspecified) had a half-inhibitory concentration (IC50) of over 10 µM.
On the same count and under the same terms, under `CN1CCN(c2ccnc(CN(C)C3CCCc4cccnc43)n2)CC1` (stereo unspecified) stands 0.18 µM.
`CN1CCN(c2ccnc(CN(C)C3CCCc4cccnc43)c2)CC1` (stereo unspecified) had a half-maximal inhibitory concentration (IC50) in [1] of 0.2 µM.
As usually defined, the Papp A→B is how fast a substance crosses the layer from the apical side. What is called efflux ratio is the permeability from basolateral to apical divided by that in the opposite direction, in the common usage. In general, half-life refers to the time needed for the level to fall by half in the phase considered. A high value points to slow loss. With `CN1CCN(c2cc(CN(C)[C@H]3CCCc4cccnc43)ncn2)CC1`, the IC50 in [1] is 0.088 µM; in data set [2], 0.00073 µM; in data set [3] it was over 30 µM. The apical-to-basolateral permeability (Papp A→B) at 2 µM in data set [4] is 150 nm/s. In addition, in data set [5], the efflux ratio at 2 µM turned out to be 1.5. Further, the CLint scaled at 1 µM in data set [6] is 13.6 L/h/kg; in [7] it was 232 L/h/kg. The values for the half-life at 1 µM in data set [8] and in data set [9] were 7.7 min and 1.4 min, respectively.
In [1], `CN(Cc1cc(N2CCN(CC3CC3)CC2)ncn1)C1CCCc2cccnc21` (stereo unspecified) yielded a half-inhibitory concentration (IC50) of 1.05 µM.
The same measure, in the same setting: under `CN(C)C1CCN(c2cc(CN(C)C3CCCc4cccnc43)ncn2)CC1` (stereo unspecified) stands 0.63 µM; under `CN(C)CCN(C)c1cc(CN(C)C2CCCc3cccnc32)ncn1` (stereo unspecified), 1.02 µM; under `CC(C)N1CCN(c2cc(CN(C)C3CCCc4cccnc43)ncn2)CC1` (stereo unspecified), 0.21 µM.
On the same count and under the same terms, under `CN1CCN(c2cc(CN(CCCCNC(=O)OC(C)(C)C)C3CCCc4cccnc43)ncn2)CC1` (stereo unspecified) stands 0.018 µM.
Consider `CN1CCN(c2cc(CN(CCCCN)C3CCCc4cccnc43)ncn2)CC1` (stereo unspecified), for which the IC50 in data set [1] stood at 0.018 µM.
Molecule `CN(Cc1cc(N2CCN(CCO)CC2)ncn1)C1CCCc2cccnc21` (stereo unspecified) gave an IC50 in [1] of 0.29 µM.
In [1], `CN1CCCN(c2cc(CN(C)C3CCCc4cccnc43)ncn2)CC1` (stereo unspecified) had a half-maximal inhibitory concentration (IC50) of 0.17 µM.
The same measure, in the same setting: the value for `CCN1CCN(c2cc(CN(C)C3CCCc4cccnc43)ncn2)CC1` (stereo unspecified) was 0.32 µM.
Take `CN1CCN(c2nccc(CN(C)C3CCCc4cccnc43)n2)CC1` (stereo unspecified): the IC50 in data set [1] is over 10 µM.
The term inhibition denotes how much of the control response was suppressed. Regarding `CN1CCN(c2cc(CN(C)C3CCCc4cccnc43)ncn2)CC1.Cl` (stereo unspecified), the concentration for half-maximal inhibition (IC50) amounted to 0.054 µM in data set [1] and 0.0023 µM in data set [2]. Besides, the inhibition result in [10] was “Active”. Moreover, the Ratio IC50 in [11] stood at 8. Also, the result in the data set on MDA-MB-231 and with MCF7 was inactive. The Activity entry in [12] is “Non-Toxic”. In addition, the inhibition at 10 min, 10 µM was 9% against CYP3A4 and 3% against CYP2D6.
On to `CN1CCN(c2cc(CN(C)C3CCCc4cccnc43)ccn2)CC1` (stereo unspecified), for which, in [1], the concentration for half-maximal inhibition (IC50) is over 10 µM.
As to `CN(Cc1cc(NCCN2CCOCC2)ncn1)C1CCCc2cccnc21` (stereo unspecified), the IC50 in [1] came to 0.64 µM.
As for `c1cc(CN2CCCNCCNCCCNCC2)ccc1CN1CCCNCCNCCCNCC1`, the inhibition result in [10] is “Active”.
Molecule `CN(Cc1ccncn1)C1CCCc2cccnc21` (stereo unspecified) had an IC50 in data set [1] of over 10 µM.
For the molecule `CN(C)C1CCN(c2cc(CN(C)C3CCCc4cccnc43)ncn2)C1` (stereo unspecified), the concentration for half-maximal inhibition (IC50) in [1] was found to be 0.15 µM.
As to `CN1CCN(c2cc(CN(C)[C@@H]3CCCc4cccnc43)ncn2)CC1`, the IC50 in data set [1] is 1.3 µM; in data set [2] it was 0.068 µM.
In turn, `CN(C)c1cc(CN(C)C2CCCc3cccnc32)ncn1` (stereo unspecified) showed a half-maximal inhibitory concentration (IC50) in [1] of over 10 µM.
